# High-throughput results (PubChem BioAssay)
# UCH37 DUB inh = inhibitors of human UCH37 deubiquitinase, primary screen, biochemical, Ub-AMC cleavage, fluorescence. inhibition, % (test concentration not listed). purified proteasome/UCH37. 0.33% of 330,000 active. AID 588478, 2011;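 active = mean inhibition over replicate wells above about 20%, limit read from the data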;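 also: 0% = compound-free wells with enzyme and 100% = wells lacking proteasome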
# Target sequence (Q9Y5K5 whole entry, looked up): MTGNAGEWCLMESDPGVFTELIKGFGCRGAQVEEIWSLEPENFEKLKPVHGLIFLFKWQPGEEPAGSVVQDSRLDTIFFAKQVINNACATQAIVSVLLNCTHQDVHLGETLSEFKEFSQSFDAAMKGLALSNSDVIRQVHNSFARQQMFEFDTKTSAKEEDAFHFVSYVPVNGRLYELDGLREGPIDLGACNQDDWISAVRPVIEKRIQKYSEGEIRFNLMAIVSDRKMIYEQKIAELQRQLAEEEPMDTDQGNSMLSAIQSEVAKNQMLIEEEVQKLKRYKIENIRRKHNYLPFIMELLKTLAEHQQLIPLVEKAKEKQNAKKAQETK
#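 Assay system: Proteasome-bound UCH37. Buffer or medium: pH 7.4 Tris-HCl (50 mM) with ovalbumin, ATP-MgCl2, DTT. Incubation: 30 min preincubation with enzyme, 25 min cleavage at room temperature. Measured by: fluorescence, ex 355 nm, em 460 nm. Read-out basis: percent inhibition. Control set: wells without proteasome as full block, compound-free enzyme plus substrate as uninhibited.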
# cardiac RTF act = cardiac RTF calcium sensitivity activators, primary screen, biochemical, IANBD-TnC fluorescence, EC20 calcium. Troponin I, cardiac muscle (Homo sapiens) + Troponin T, cardiac muscle (Homo sapiens) + …. 0.24% of 340,000 active. activation, % at 7.2 µM. IANBD-labeled TnC RTF fluorescence at EC20 calcium; 0% EC20 calcium, 100% full calcium;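 active = activation above the mean over all tested compounds plus 3 SD, cut at about 30% in these data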;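 also: rise in fluorescence read as greater calcium sensitivity of cardiac thin filaments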
# SUMO Mot1 rescue = yeast Mot1-301 growth rescue at high temperature, primary screen, SUMOylation pathway inhibitor project, S. cerevisiae, ATP luminescence, 38.5C; S. cerevisiae Mot1-301 growth rescue; percent above DMSO median, 100 means doubled; growth rescue, % at 18.8 µM; AID 2716, 2010; 1% of 320,000 active;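 active = every valid replicate shows activation above 250% relative to neutral control wells; inactive = the rest, any valid replicate at or below 250%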;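 also: OY570 slx delta 5 strain wells were the positive control but not used for scaling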
# Efflux pump inh = inhibitors of Candida efflux pumps in yeast, primary screen, S. cerevisiae, Nile Red, multiplex | S. cerevisiae Candida pump triplex | inhibition, % at 10 µM | 0.44% of 330,000 active;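 active = plate passing quality check with inhibition over a set limit, or well fluorescence over plate mean plus 4 SD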;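 also: Nile Red retained in pooled yeast measured as flow cytometry median fluorescence; 0% = buffer negative control and 100% = Enniatin B positive control; higher means more Nile Red kept so more efflux inhibition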
# Cardiac RTF inh = cardiac RTF calcium sensitivity inhibitors, primary screen, biochemical, IANBD-TnC fluorescence, EC70 calcium; IANBD-labeled cardiac RTF, Ca2+ fluorescence; inhibition, % at 7.15 µM; 0.12% of 340,000 active;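 active = inhibition above the mean inhibition of all tested compounds plus 3 SD, cut at about 17% in these data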;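 also: assay run at fixed EC70 calcium of 1.6 mM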
# ARNT TACC3 PPI = disruptors of ARNT/TACC3 protein interaction, primary screen, biochemical, AlphaScreen, single concentration | Transforming acidic coiled-coil-containing protein 3 (Homo sapiens), Q9Y6A5 | AlphaScreen His-ARNT PAS-B/GST-TACC3 binding, luminescence; TACC3 fragment carries E629A point mutation | 0.66% of 390,000 active | inhibition, % at 9.99 µM;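 active = mean inhibition of replicates at least 50% and at least half of replicates each reaching 50%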;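 also: 0% = complete ARNT plus TACC3 wells and 100% = ARNT alone without TACC3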
# Yeast cmpd fluor = counter-screen for efflux pump inhibitors: compound fluorescence; fluorescence ratio to DMSO, % at 10 µM; shares compounds with Efflux pump inh; S. cerevisiae AD/pABC3, flow cytometry; 4% of 1,700 active; AID 588517;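 active = fluorescence ratio to DMSO above its plate's cutoff, the plate mean ratio plus 5 SD, cut at about 210% in these data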;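 also: unstained yeast with no Nile Red so the signal is compound autofluorescence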
# Mdr1 pump inh = inhibitors of Candida albicans Mdr1 efflux, confirmation, flow cytometry, singleplex, Cherry Pick1 set; 1% of 1,700 active; S. cerevisiae AD/CaMDR1, Nile Red efflux; AID 588518, 2011; shares compounds with Efflux pump inh; inhibition, % at 10 µM; in the data active = inhibition above about 26%;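 also: 0% = DMSO vehicle and 100% = reference inhibitor; higher means more Nile Red retained so more efflux inhibition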
# Cdr2 pump inh = inhibitors of Candida albicans Cdr2 efflux pump, confirmation, S. cerevisiae AD/CaCDR2, flow cytometry, cherry pick 1, singleplex; shares compounds with Efflux pump inh; Nile Red retention; 4% of 1,700 active; Nile Red retention ratio vs DMSO, % at 10 µM; in the data active = Nile Red retention ratio vs DMSO above about 190%;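 also: higher ratio means more blocking of Cdr2 efflux of the dye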
# CaCdr1 efflux inh = inhibitors of Candida albicans Cdr1 efflux pump, confirmation, S. cerevisiae AD/CaCDR1, flow cytometry, cherry pick 1, singleplex. shares compounds with Efflux pump inh. Nile Red efflux. inhibition, % at 10 µM. 1% of 1,700 active;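 active = inhibition above the screen-wide mean plus twice its standard deviation, cut at about 32% in these data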
# Starred values were filed as active, the others as inactive; · = no result given; + = active, no number. In the library only some 2.1% were active in any assay of this set; here they are far more common.
SMILES,UCH37 DUB inh,cardiac RTF act,SUMO Mot1 rescue,Efflux pump inh,Cardiac RTF inh,ARNT TACC3 PPI,Yeast cmpd fluor,Mdr1 pump inh,Cdr2 pump inh,CaCdr1 efflux inh
Cc1ccc(-c2cc(C(=O)NN=C/C=C/c3ccccc3)n[nH]2)o1,-1.6,·,·,·,·,·,·,·,·,·
COC(=O)C1=C(C)OC(N)=C(C#N)C1c1c(C)nn(C)c1C (centres undefined),-19.4,-2.6,-2.1,6.5*,-3.2,2.7,96.2,0.0,107.2,-0.1
Cc1cccc(N2CCN(C(=O)c3ccc(NS(=O)(=O)c4c(C)noc4C)cc3)CC2)c1C,2.0,-2.4,-5.5,0.5*,-12.4,-0.2,97.2,0.0,110.2,0.0
CC(C)(C)C(=O)Nc1ccc(NC(=O)C(C)(C)C)cc1,1.8,2.5,12.2,-0.2,-5.9,-2.0,·,·,·,·
NS(=O)(=O)c1ccc(CCNC(=O)Nc2ccc(Cl)c(Cl)c2)cc1,6.2,3.1,-11.7,1.4*,-2.7,23.3,182.6,0.3,101.5,0.5
CCN(CC)c1ccc(C=NNC(=O)C(O)c2ccccc2)cc1 (centres undefined),-232.1,·,·,·,·,·,·,·,·,·
Cc1ccc(NC(=O)CN(C)S(=O)(=O)c2cccc3cccnc23)cc1,3.3,2.8,66.4,0.3,-4.9,-3.9,·,·,·,·
O=C(O)Cc1ccc(NC(=O)c2ccc(NC(=O)c3ccco3)cc2)cc1,6.7,1.5,12.7,10.6*,-5.0,-6.3,106.8,-0.3,99.6,0.1
O=C(O)c1cccc(CN2C(=O)CSC2=O)c1,1.0,-0.1,-3.6,0.9*,-3.2,-11.3,84.4,0.1,86.9,-0.2
C[C@@]12C(=O)Nc3ccc(Cl)cc3C(=O)N1[C@H]1c3cc(Cl)ccc3OC[C@@H]1[C@@H]2c1ccccc1,1.8,0.5,188.7,0.1,-7.9,-2.3,103.1,0.0,116.0,0.0
CC(=O)NCCOc1nc(N(C)C)nc(N2CCOCC2)n1,-1.4,0.5,-4.8,0.5*,-1.0,·,95.0,0.1,112.2,0.0
Cc1ccc2c(c1)c(/C=C/c1cc[n+](C)cc1)c(C)n2C,·,241.1*,11.2,24.6*,-286.0,·,+,31.8*,290.3*,16.5
O=C(Cc1ccccc1)NN=Cc1ccccn1,1.4,·,·,·,·,·,·,·,·,·
CCc1ccc(N2CC(C(=O)NN=Cc3ccccc3)CC2=O)cc1 (centres undefined),3.8,·,·,·,·,·,·,·,·,·
COc1cccc(C=NNC(=O)CNC(=O)c2cccs2)c1O,-0.9,·,·,·,·,·,·,·,·,·
C[C@@]12C(=O)Nc3ccccc3C(=O)N1[C@H]1c3cc(Cl)ccc3OC[C@@H]1[C@@H]2c1ccccc1,3.2,11.7,227.6,-0.2,6.7,-8.8,98.2,-0.1,95.6,0.0
Cc1cc2ccccn2c1C(=O)c1cccc([N+](=O)[O-])c1,4.2,3.4,-21.7,-0.1,5.9,7.5,·,·,·,·
COc1cc(/C=C2\SC(=Nc3ccccc3OC)NC2=O)ccc1O,10.5,-5.4,6.9,0.6*,-7.9,1.6,110.0,-0.1,107.2,0.1
O=[N+]([O-])c1ccc(Nc2ccccc2)nc1,7.0,-1.5,9.8,30.2*,-7.4,-2.2,96.2,-0.1,107.2,-0.1
COc1ccc(/C=C2\SC(=O)N(CCC(=O)Nc3ccccc3)C2=O)cc1OC,-5.8,1.7,-11.0,7.6*,-5.2,-1.9,97.0,0.0,97.2,0.4
O=C(NC1CCCc2ccccc21)c1cccc(S(=O)(=O)N2CCN(c3ccccc3)CC2)c1 (centres undefined),4.8,5.8,-11.0,1.9*,-0.8,0.6,113.2,0.5,114.4,0.5
Cc1cc(NS(=O)(=O)c2ccc(NC(=O)CCN3C(=O)c4ccccc4C3=O)cc2)no1,-2.1,-0.1,-10.0,0.9*,0.9,3.1,98.6,-0.3,99.3,0.1
Cc1ccc2[nH]c(C)c(/C=C/c3cc[n+](C)cc3)c2c1,21.7*,154.1*,-15.5,20.0*,-159.2,8.4,+,16.3,317.0*,15.5
CCC(Sc1nc2ccsc2c(=O)n1Cc1ccc(C(=O)O)cc1)C(=O)Nc1ccc(C)c(Cl)c1 (centres undefined),2.6,-2.3,-1.7,0.8*,-4.8,-1.3,123.7,0.3,105.1,0.0
CN(C)c1ccc2c(c1)[C@@H]1C[C@@H](CC(=O)NCc3cc(F)ccc3F)O[C@@H](CO)[C@@H]1O2,·,·,·,·,·,13.1,·,·,·,·
SMILES,UCH37 DUB inh,cardiac RTF act,SUMO Mot1 rescue,Efflux pump inh,Cardiac RTF inh,ARNT TACC3 PPI,Yeast cmpd fluor,Mdr1 pump inh,Cdr2 pump inh,CaCdr1 efflux inh
CC1(C)Cc2c(sc3nc(-c4ccccc4)n(N)c(=O)c23)CO1,1.3,-1.7,-19.7,0.0,1.0,0.8,·,·,·,·
COc1ccccc1NC(=O)c1ccccc1NC(=O)c1cc(Cl)ccc1NC(=O)c1ccco1,-145.3,-1.1,-22.0,0.5*,3.8,4.5,100.3,0.0,96.3,0.0
Cc1cc(C=c2sc3nc4ccccc4n3c2=O)c(C)n1-c1ccccn1,-3.9,·,·,·,·,·,·,·,·,·
Cc1ccc2nc(C)c(C(=O)NN=Cc3cccs3)n2c1,9.8,·,·,·,·,·,·,·,·,·
CCCCN1C(=O)C(=O)N(c2ccccc2)C1=S,1.6,-5.5,17.3,6.5*,-4.6,17.1,107.2,-0.1,91.9,0.1
CCN(CC)c1ccc(C=NN2CCN(Cc3ccc(C)cc3C)CC2)c(O)c1,0.8,·,·,·,·,·,·,·,·,·
C/C(=C/C=NNc1nc(N2CCCCC2)nc(N2CCCCC2)n1)c1ccccc1,7.0,·,·,·,·,·,·,·,·,·
NNC(=O)c1cc(-c2cccs2)nc2ccccc12,-313.2,0.6,-0.6,0.1,-0.7,-2.8,·,·,·,·
CC(C)Cn1c(SCC(=O)c2ccc(Cl)s2)nnc1-c1ccco1,0.8,-1.5,-22.2,1.1*,-6.9,3.7,100.3,-0.2,107.2,0.0
